Measurements taken from ChEMBL document CHEMBL1681784, “Development of sulfonamide AKT PH domain inhibitors” (Bioorg Med Chem, 2011).
pIC50: −log10 of the molar value. Active and inactive are the calls of the source. The calls are words filed in the database; no cut-off is given here.

What follows are molecules tested on BXPC-3 (assay: Cytotoxicity against human BxPC3 cells by MTT assay).
Type: functional, cell-based

Question: CC(=O)Nc1ccc(S(=O)(=O)Nc2nncs2)cc1 was tested. Which pIC50 did it give?
Answer: < 3.52

Question: With CCCCCCCCCCCCc1ccc(S(=O)(=O)Nc2nnc(CC(=O)O)s2)cc1 as the molecule, how does the pIC50 read?
Answer: 3.93

Question: How did the pIC50 turn out when CC(=O)Nc1ccc(S(=O)(=O)Nc2nnc(S(N)(=O)=O)s2)cc1 was run?
Answer: < 3.52

Question: With CC(=O)Nc1ccc(S(=O)(=O)Nc2nnc(C(C)(C)C)s2)cc1 as the molecule, how does the pIC50 read?
Answer: < 3.52

Question: CCCCCCCCCC(=O)Nc1ccc(S(=O)(=O)Nc2nncs2)cc1 was tested. Which pIC50 did it give?
Answer: 3.74

Question: O=S(=O)(Nc1nnc(CO)s1)c1ccc(-c2ccccc2)cc1 was tested. Which pIC50 did it give?
Answer: < 3.52

Question: With CCCCCCCCCC(=O)Nc1ccc(S(=O)(=O)Nc2nnc(S(N)(=O)=O)s2)cc1 as the molecule, how does the pIC50 read?
Answer: < 3.52

Question: How did the pIC50 turn out when CCCCCCCCCC(=O)Nc1ccc(S(=O)(=O)Nc2nnc(CC(=O)O)s2)cc1 was run?
Answer: < 3.52

Question: With CCOC(=O)Cc1nnc(NS(=O)(=O)c2ccc(NC(C)=O)cc2)s1 as the molecule, how does the pIC50 read?
Answer: 3.75

Question: How did the pIC50 turn out when CC(C)(C)c1nnc(NS(=O)(=O)c2ccc(N)cc2)s1 [GLYBUTHIAZOL] was run?
Answer: < 3.52

Question: How did the pIC50 turn out when CCCCCCCCCCCCc1ccc(S(=O)(=O)Nc2ccccc2)cc1 was run?
Answer: 4.42

Question: Nc1ccc(S(=O)(=O)Nc2nnc(CO)s2)cc1 was tested. Which pIC50 did it give?
Answer: < 3.52

Question: CCCCCCc1ccc(S(=O)(=O)Nc2nncs2)cc1 was tested. Which pIC50 did it give?
Answer: 3.58

Question: CCCCCCCCCC(=O)Nc1ccc(S(=O)(=O)Nc2nnc(C(C)(C)C)s2)cc1 was tested. Which pIC50 did it give?
Answer: < 3.52

Question: CCc1nnc(NS(=O)(=O)c2ccc(N)cc2)s1 [SULFAETHIDOLE] was tested. Which pIC50 did it give?
Answer: < 3.52

Question: CCCCCCCCCC(=O)Nc1ccc(S(=O)(=O)Nc2nnc(CC(=O)OCC)s2)cc1 was tested. Which pIC50 did it give?
Answer: 3.77

Question: CCCCc1ccc(S(=O)(=O)Nc2nncs2)cc1 was tested. Which pIC50 did it give?
Answer: < 3.52

Question: How did the pIC50 turn out when CCCCCCCCCC(=O)Nc1ccc(S(=O)(=O)Nc2nnc(CO)s2)cc1 was run?
Answer: 3.72

Question: With CCCCCCCCCCCCc1ccccc1S(=O)(=O)Nc1nncs1 as the molecule, how does the pIC50 read?
Answer: 4.13

Question: With CC(=O)Nc1ccc(S(=O)(=O)Nc2nnc(C)s2)cc1 as the molecule, how does the pIC50 read?
Answer: < 3.52

Question: With CCCCCCCCCC(=O)Nc1ccc(S(=O)(=O)Nc2nnc(C)s2)cc1 as the molecule, how does the pIC50 read?
Answer: 3.83

Question: How did the pIC50 turn out when CCCCCCCCCC(=O)Nc1ccc(S(=O)(=O)Nc2nnc(C(=O)OCC)s2)cc1 was run?
Answer: 3.93

Question: How did the pIC50 turn out when Nc1ccc(S(=O)(=O)Nc2nncs2)cc1 was run?
Answer: < 3.52

Question: With Nc1ccc(S(=O)(=O)Nc2nnc(CC(=O)O)s2)cc1 as the molecule, how does the pIC50 read?
Answer: < 3.52

Question: How did the pIC50 turn out when CCCCCCCCCCCCc1cccc(S(=O)(=O)Nc2nncs2)c1 was run?
Answer: 4.15

Question: With Cc1nnc(NS(=O)(=O)c2ccc(N)cc2)s1 [SULFAMETHIZOLE] as the molecule, how does the pIC50 read?
Answer: < 3.52

Question: How did the pIC50 turn out when CC(=O)Nc1ccc(S(=O)(=O)Nc2nnc(CO)s2)cc1 was run?
Answer: < 3.52

Question: Nc1ccc(S(=O)(=O)Nc2nnc(S(N)(=O)=O)s2)cc1 was tested. Which pIC50 did it give?
Answer: < 3.52

Question: With CCc1nnc(NS(=O)(=O)c2ccc(NC(C)=O)cc2)s1 as the molecule, how does the pIC50 read?
Answer: < 3.52

Question: With COCCOCCOCC(=O)Nc1ccc(S(=O)(=O)Nc2nncs2)cc1 as the molecule, how does the pIC50 read?
Answer: < 3.52

Question: With CCCCCCCCCC(=O)Nc1ccc(S(=O)(=O)Nc2nnc(CC)s2)cc1 as the molecule, how does the pIC50 read?
Answer: 3.84

Question: O=S(=O)(Nc1nncs1)c1ccc(-c2ccccc2)cc1 was tested. Which pIC50 did it give?
Answer: < 3.52

Question: How did the pIC50 turn out when CCCCCCCCCCCCc1ccc(S(=O)(=O)Nc2nnc(C)s2)cc1 was run?
Answer: 4.29

Question: With CC(=O)Nc1ccc(S(=O)(=O)Nc2nnc(CC(=O)O)s2)cc1 as the molecule, how does the pIC50 read?
Answer: < 3.52

Question: CCOC(=O)c1nnc(NS(=O)(=O)c2ccc(NC(C)=O)cc2)s1 was tested. Which pIC50 did it give?
Answer: < 3.52

These molecules were tested on BXPC-3 (assay: Inhibition of AKT phosphorylation at serine 473 residue in human BxPC3 cells at 10 uM after 4 hrs by ELISA).
Type: cell-based
Procedure, shortened: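 BxPC3 cells kept in DMEM with 10% heat-inactivated FBS and 4.5 g/L glucose under 5% CO2, mycoplasma-free. Compound made fresh as a 10 mM DMSO stock and dosed at 10 μM final into the medium for 4 h. Equal amounts of lysate run on an MSD pSer473-AKT/total AKT plate; read-out is the pAKT/AKT ratio.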

Question: Which inhibition does the source give for CCCCCCCCCCCCc1ccc(S(=O)(=O)Nc2ccccc2)cc1 here?
Answer: inactive

Question: Which inhibition does the source give for CCCCCCCCCCCCc1ccccc1S(=O)(=O)Nc1nncs1 here?
Answer: inactive

Question: With CCCCCCCCCCCCc1cccc(S(=O)(=O)Nc2nncs2)c1 as the molecule, how does the inhibition read?
Answer: inactive
